Calls of active or inactive are those of the source. No cut-off for these calls is given here.
How the values were obtained:
Type in all cases: functional, cell-based
[1] = biological target: T1, Somatostatin receptor type 2 (Homo sapiens, UniProt P30874); assay: Antagonist activity at T7 epitope tagged human cloned sst2 expressed in HEK293 cells assessed as intracellular calcium release upto 10 uM
Procedure, shortened: (§1)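 HEK-sst2 cells seeded on poly-D-lysine, cultured 1 day, loaded with Fluo-4NW dye (assay buffer HBSS/20 mM HEPES, 2.5 mM probenecid) 30 min 37 °C plus 30 min RT. Analogues alone up to 10 μM, or [Tyr3]-octreotide with 100-fold excess analogue; fluorescence (ex 485/em 520 nm) recorded 60 s at RT; percentage of ionomycin (25 μM) maximum over baseline; ≥3 experiments in triplicate.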

[2] = biological target: T1, Somatostatin receptor type 2; assay: Antagonist activity at T7 epitope tagged human cloned sst2 receptor expressed in HEK293 cells assessed as inhibition of [Tyr3]octreotide-induced receptor internalization upto 10 uM
Procedure, shortened: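 Surface T7-tagged sst2 on HEK-sst2 cells labelled with anti-T7 antibody 2 h RT in DMEM-LH, then cells exposed 30 min at 37 °C to analogue (alone up to 10 μM or with [Tyr3]-octreotide), fixed in 3% paraformaldehyde, probed with HRP anti-mouse IgG, ABTS read at OD405; surface receptor as % of untreated; mean ± SEM, three experiments in duplicate.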

[3] = biological target: T1, Somatostatin receptor type 2; assay: Antagonist activity at T7 epitope tagged human cloned sst2 expressed in HEK293 cells assessed as [Tyr3]octreotide-induced intracellular calcium release upto 10 uM; procedure, shortened: as §1

T1 sequence (P30874 whole entry): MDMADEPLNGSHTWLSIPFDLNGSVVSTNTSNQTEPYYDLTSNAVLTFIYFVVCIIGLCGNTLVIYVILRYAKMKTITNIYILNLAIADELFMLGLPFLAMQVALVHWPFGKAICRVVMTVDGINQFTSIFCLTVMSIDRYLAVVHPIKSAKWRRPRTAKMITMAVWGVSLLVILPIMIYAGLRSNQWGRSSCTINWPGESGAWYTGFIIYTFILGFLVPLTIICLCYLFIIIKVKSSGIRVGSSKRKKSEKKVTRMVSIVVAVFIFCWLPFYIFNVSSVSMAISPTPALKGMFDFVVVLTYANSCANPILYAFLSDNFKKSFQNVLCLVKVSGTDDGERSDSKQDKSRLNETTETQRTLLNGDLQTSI

| Compound | Activity [1] | Activity [2] | Activity [3] |
| --- | --- | --- | --- |
| C[C@@H](O)[C@@H]1NC(=O)[C@H](CCCCN)NC(=O)[C@@H](Cc2c[nH]c3ccccc23)NC(=O)[C@H](Cc2ccc(NC(N)=O)cc2)NC(=O)[C@H](NC(=O)[C@H](N)Cc2ccc(Cl)cc2)CSSC[C@@H](C(=O)N[C@@H](Cc2ccc(NC(=O)[C@@H]3CC(=O)NC(=O)N3)cc2)C(N)=O)NC1=O | inactive | – | – |
| C[C@@H](O)[C@@H]1NC(=O)[C@H](CCCCN)NC(=O)[C@@H](Cc2c[nH]c3ccccc23)NC(=O)[C@H](Cc2ccc(NC(N)=O)cc2)NC(=O)[C@H](NC(=O)[C@H](N)Cc2ccc(Cl)cc2)CSSC[C@@H](C(=O)N[C@H](Cc2ccc(NC(N)=O)cc2)C(=O)NCC(=O)O)NC1=O | inactive | – | – |
| C[C@@H](O)[C@@H]1NC(=O)[C@H](CCCCN)NC(=O)[C@@H](Cc2ccc(NC(N)=O)cc2)NC(=O)[C@H](Cc2ccc(O)cc2)NC(=O)[C@H](NC(=O)[C@H](N)Cc2ccc([N+](=O)[O-])cc2)CSSC[C@@H](C(=O)N[C@@H](Cc2ccc3ccccc3c2)C(N)=O)NC1=O | inactive | Active | – |
| C[C@@H](O)[C@@H]1NC(=O)[C@H](CCCCN)NC(=O)[C@@H](Cc2c[nH]c3ccccc23)NC(=O)[C@H](Cc2ccc(NC(N)=O)cc2)NC(=O)[C@H](NC(=O)[C@H](N)Cc2ccc(Cl)cc2)CSSC[C@@H](C(N)=O)NC1=O | inactive | Active | Active |
| CC(=O)N[C@H](Cc1ccc([N+](=O)[O-])cc1)C(=O)N[C@@H]1CSSC[C@@H](C(=O)N[C@H](Cc2ccc(O)cc2)C(N)=O)NC(=O)[C@H]([C@@H](C)O)NC(=O)[C@H](CCCCN)NC(=O)[C@@H](Cc2c[nH]c3ccccc23)NC(=O)[C@H](Cc2ccc(O)cc2)NC1=O | inactive | Active | – |
| C[C@@H](O)[C@@H]1NC(=O)[C@H](CCCCN)NC(=O)[C@@H](Cc2ccc(NC(N)=O)cc2)NC(=O)[C@H](Cc2ccc(NC(=O)[C@@H]3CC(=O)NC(=O)N3)cc2)NC(=O)[C@H](NC(=O)[C@@H](Cc2ccc(Cl)cc2)NC(=O)CN2CCN(CC(=O)O)CCN(CC(=O)O)CCN(CC(=O)O)CC2)CSSC[C@@H](C(=O)N[C@@H](Cc2ccc3ccccc3c2)C(N)=O)NC1=O | inactive | Active | Active |
| C[C@@H](O)[C@@H]1NC(=O)[C@H](CCCCN)NC(=O)[C@@H](Cc2c[nH]c3ccccc23)NC(=O)[C@H](Cc2ccc(NC(=O)NO)cc2)NC(=O)[C@H](NC(=O)[C@H](N)Cc2ccc(Cl)cc2)CSSC[C@@H](C(=O)N[C@@H](Cc2ccc3ccccc3c2)C(N)=O)NC1=O | inactive | – | – |
| C[C@@H](O)[C@@H]1NC(=O)[C@H](CCCCN)NC(=O)[C@@H](Cc2ccc(NC(N)=O)cc2)NC(=O)[C@H](Cc2ccc(NC(=O)[C@@H]3CC(=O)NC(=O)N3)cc2)NC(=O)[C@H](NC(=O)[C@H](N)Cc2ccc([N+](=O)[O-])cc2)CSSC[C@@H](C(=O)N[C@@H](Cc2ccc3ccccc3c2)C(N)=O)NC1=O | inactive | – | – |
| CONC(=O)Nc1ccc(C[C@@H]2NC(=O)[C@H](NC(=O)[C@H](N)Cc3ccc(Cl)cc3)CSSC[C@@H](C(=O)N[C@@H](Cc3ccc4ccccc4c3)C(N)=O)NC(=O)[C@H]([C@@H](C)O)NC(=O)[C@H](CCCCN)NC(=O)[C@@H](Cc3c[nH]c4ccccc34)NC2=O)cc1 | inactive | – | – |
| C[C@@H](O)[C@@H]1NC(=O)[C@H](CCCCN)NC(=O)[C@@H](Cc2c[nH]c3ccccc23)NC(=O)[C@H](Cc2ccc(NC(N)=O)cc2)NC(=O)[C@H](NC(=O)[C@@H](Cc2ccc(Cl)cc2)NC(=O)CCOCCOCCOCCNC(=O)CN2CCN(CC(=O)O)CCN(CC(=O)O)CCN(CC(=O)O)CC2)CSSC[C@@H](C(=O)N[C@@H](Cc2ccc3ccccc3c2)C(N)=O)NC1=O | inactive | Active | – |
| C[C@@H](O)[C@@H]1NC(=O)[C@H](CCCCN)NC(=O)[C@@H](Cc2ccc(NC(N)=O)cc2)NC(=O)[C@H](Cc2ccc(O)cc2)NC(=O)[C@H](NC(=O)[C@H](N)Cc2ccc(Cl)cc2)CSSC[C@@H](C(=O)N[C@@H](Cc2ccc3ccccc3c2)C(N)=O)NC1=O | inactive | – | – |
| C[C@@H](O)[C@@H]1NC(=O)[C@H](CCCCN)NC(=O)[C@@H](Cc2ccc(NC(N)=O)cc2)NC(=O)[C@H](Cc2ccc(NC(=O)[C@@H]3CC(=O)NC(=O)N3)cc2)NC(=O)[C@H](NC(=O)[C@H](N)Cc2ccc(Cl)cc2)CSSC[C@@H](C(=O)N[C@@H](Cc2ccc3ccccc3c2)C(N)=O)NC1=O | inactive | Active | Active |
| C[C@@H](O)[C@@H]1NC(=O)[C@H](CCCCN)NC(=O)[C@H](Cc2c[nH]c3ccc(F)cc23)NC(=O)[C@H](Cc2ccc(NC(N)=O)cc2)NC(=O)[C@H](NC(=O)[C@H](N)Cc2ccc(Cl)cc2)CSSC[C@@H](C(=O)N[C@@H](Cc2ccc3ccccc3c2)C(N)=O)NC1=O | inactive | – | – |
| C[C@@H](O)[C@@H]1NC(=O)[C@H](CCCCN)NC(=O)[C@@H](Cc2ccc(NC(N)=O)cc2)NC(=O)[C@H](Cc2ccc(O)cc2)NC(=O)[C@H](NC(=O)[C@@H](Cc2ccc([N+](=O)[O-])cc2)NC(=O)CN2CCN(CC(=O)O)CCN(CC(=O)O)CCN(CC(=O)O)CC2)CSSC[C@@H](C(=O)N[C@@H](Cc2ccc3ccccc3c2)C(N)=O)NC1=O | inactive | Active | Active |
| C[C@@H](O)[C@@H]1NC(=O)[C@H](CCCCN)NC(=O)[C@@H](Cc2c[nH]c3ccccc23)NC(=O)[C@H](Cc2ccc(NC(N)=O)cc2)NC(=O)[C@H](NC(=O)[C@H](N)Cc2ccc(Cl)cc2)CSSC[C@@H](C(=O)N[C@@H](CC2CCCCC2)C(N)=O)NC1=O | inactive | – | – |
| C[C@@H](O)[C@@H]1NC(=O)[C@H](CCCCN)NC(=O)[C@@H](Cc2c[nH]c3ccccc23)NC(=O)[C@@H](N(C)C(=O)c2ccccc2)NC(=O)[C@H](NC(=O)[C@H](N)Cc2ccc(Cl)cc2)CSSC[C@@H](C(=O)N[C@@H](Cc2ccc3ccccc3c2)C(N)=O)NC1=O | inactive | – | – |
| C[C@@H](O)[C@@H]1NC(=O)[C@H](CCCCN)NC(=O)[C@@H](Cc2c[nH]c3ccccc23)NC(=O)[C@H](Cc2ccc(NC(N)=O)cc2)NC(=O)[C@H](NC(=O)[C@@H](Cc2ccc(Cl)cc2)NC(N)=O)CSSC[C@@H](C(=O)N[C@@H](Cc2ccc3ccccc3c2)C(N)=O)NC1=O | inactive | – | – |
| C[C@@H](O)[C@@H]1NC(=O)[C@H](CCCCN)NC(=O)[C@@H](Cc2c[nH]c3ccccc23)NC(=O)[C@H](Cc2ccc(NC(N)=O)cc2)NC(=O)[C@H](NC(=O)[C@H](N)Cc2ccc(Cl)cc2)CSSC[C@@H](C(=O)N[C@@H](Cc2ccc(NC(N)=O)cc2)C(N)=O)NC1=O | inactive | – | – |
| CC(C)C[C@@H]1NC(=O)[C@H](NC(=O)[C@H](N)Cc2ccc(Cl)cc2)CSSC[C@@H](C(=O)N[C@@H](Cc2ccc3ccccc3c2)C(N)=O)NC(=O)[C@H]([C@@H](C)O)NC(=O)[C@H](CCCCN)NC(=O)[C@@H](Cc2c[nH]c3ccccc23)NC1=O | inactive | – | – |
| C[C@@H](O)[C@@H]1NC(=O)[C@H](CCCCN)NC(=O)[C@@H](Cc2c[nH]c3ccccc23)NC(=O)[C@H](N(C)C(=O)c2ccccc2)NC(=O)[C@H](NC(=O)[C@H](N)Cc2ccc(Cl)cc2)CSSC[C@@H](C(=O)N[C@@H](Cc2ccc3ccccc3c2)C(N)=O)NC1=O | inactive | Active | – |
| C[C@@H](O)[C@@H]1NC(=O)[C@H](CCCCN)NC(=O)[C@@H](Cc2c[nH]c3ccccc23)NC(=O)[C@H](Cc2ccc(NC(N)=O)cc2)NC(=O)[C@H](NC(=O)[C@@H](Cc2ccc(Cl)cc2)NC(=O)CN2CCN(CC(=O)O)CCN(CC(=O)O)CCN(CC(=O)O)CC2)CSSC[C@@H](C(=O)N[C@@H](Cc2ccc3ccccc3c2)C(N)=O)NC1=O | inactive | Active | Active |
| C[C@@H](O)[C@@H]1NC(=O)[C@H](CCCCN)NC(=O)[C@@H](Cc2c[nH]c3ccc(F)cc23)NC(=O)[C@H](Cc2ccc(NC(N)=O)cc2)NC(=O)[C@H](NC(=O)[C@H](N)Cc2ccc(Cl)cc2)CSSC[C@@H](C(=O)N[C@@H](Cc2ccc3ccccc3c2)C(N)=O)NC1=O | inactive | Active | Active |
| C[C@@H](O)[C@@H]1NC(=O)[C@H](CCCCN)NC(=O)[C@@H](Cc2c[nH]c3ccccc23)NC(=O)[C@H](Cc2ccc(O)cc2)NC(=O)[C@H](NC(=O)[C@H](N)Cc2ccc(Cl)cc2)CSSC[C@@H](C(=O)N[C@@H](Cc2ccc3ccccc3c2)C(N)=O)NC1=O | inactive | Active | Active |
| C[C@@H](O)[C@@H]1NC(=O)[C@H](CCCCN)NC(=O)[C@@H](Cc2c[nH]c3ccccc23)NC(=O)[C@H](Cc2ccc(NC(N)=O)cc2)NC(=O)[C@H](NC(=O)[C@@H](Cc2ccc(Cl)cc2)NC(=O)CCNC(=O)CN2CCN(CC(=O)O)CCN(CC(=O)O)CCN(CC(=O)O)CC2)CSSC[C@@H](C(=O)N[C@@H](Cc2ccc3ccccc3c2)C(N)=O)NC1=O | inactive | Active | Active |
| C[C@@H](O)[C@@H]1NC(=O)[C@H](CCCCN)NC(=O)[C@@H](Cc2c[nH]c3ccccc23)NC(=O)[C@H](Cc2ccc(NC(N)=O)cc2)NC(=O)[C@H](NC(=O)[C@H](N)Cc2ccc(Cl)cc2)CSSC[C@@H](C(=O)N[C@H](Cc2ccc(NC(N)=O)cc2)C(N)=O)NC1=O | inactive | – | – |

Reference: ChEMBL document CHEMBL1157505, “Design and in vitro characterization of highly sst2-selective somatostatin antagonists suitable for radiotargeting” (J Med Chem, 2008)
